# Values joined by “and” are separate entries in the source; they are usually repeats but may differ in a detail not shown here. Equal values may be shown once.
# System: Fibroblast
# Test: Multiplex assay against human fibroblast
# Format: toxicity, cell-based
# Summary of the method: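 At seeding, live cells were stained with Hoechst33342, BioTracker Green Microtubule Cytoskeleton Dye, MitoTracker Red and Annexin V Alexa Fluor 680. After compound addition they were imaged on a CQ1 microscope at 37°C and 5% CO2, and CellPathfinder machine-learning gating sorted them into Hoechst high-intensity objects or normal cells, with normal cells further split into healthy, pyknosed or fragmented nuclei and pyknosed cells into mitotic or apoptotic. Tubulin, mitochondrial-mass and membrane-permeability phenotypes are given as per cents of cells with healthy nuclei.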
# [1] = 12 h, 1 µM, compound concentration 1 uM, replicate 1
# [2] = 12 h, 1 µM, compound concentration 1 uM, replicate 2
# [3] = 12 h, 10 µM, compound concentration 10 uM, replicate 1
# [4] = 12 h, 10 µM, compound concentration 10 uM, replicate 2
# [5] = 24 h, 1 µM, compound concentration 1 uM, replicate 1
# [6] = 24 h, 1 µM, compound concentration 1 uM, replicate 2
# [7] = 24 h, 10 µM, compound concentration 10 uM, replicate 1
# [8] = 24 h, 10 µM, compound concentration 10 uM, replicate 2
# [9] = 48 h, 1 µM, compound concentration 1 uM, replicate 1
# [10] = 48 h, 1 µM, compound concentration 1 uM, replicate 2
# [11] = 48 h, 10 µM, compound concentration 10 uM, replicate 1
# [12] = 48 h, 10 µM, compound concentration 10 uM, replicate 2
smiles,measurement,setting,value
CC(C)(C)NC[C@H](O)COc1nsnc1N1CCOCC1 [TIMOLOL],Population Apoptotic (%),[1],71%
same,Population Fragmented Nuclei (%),[1],22%
same,Population Healthy Nuclei (%),[1],51%
same,Population Hoechst High Intensity Objects (%),[1],14%
same,Population Membrane Permeable-Phenotype (%),[1],14%
same,Population Mitochondria Different-Phenotype (%),[1],1%
same,Population Mitotic Cells (%),[1],28%
same,Population Normal (%),[1],85%
same,Population Pyknosed Nuclei (%),[1],25%
same,Population Tubulin-Different-Phenotype (%),[1],25%
same,Population Apoptotic (%),[2],100%
same,Population Fragmented Nuclei (%),[2],5%
same,Population Healthy Nuclei (%),[2],88%
same,Population Hoechst High Intensity Objects (%),[2],8%
same,Population Membrane Permeable-Phenotype (%),[2],8%
same,Population Mitochondria Different-Phenotype (%),[2],11%
same,Population Mitotic Cells (%),[2],0%
same,Population Normal (%),[2],92%
same,Population Pyknosed Nuclei (%),[2],5%
same,Population Tubulin-Different-Phenotype (%),[2],18%
same,Population Apoptotic (%),[3],60%
same,Population Fragmented Nuclei (%),[3],28%
same,Population Healthy Nuclei (%),[3],40%
same,Population Hoechst High Intensity Objects (%),[3],14%
same,Population Membrane Permeable-Phenotype (%),[3],33%
same,Population Mitochondria Different-Phenotype (%),[3],0%
same,Population Mitotic Cells (%),[3],39%
same,Population Normal (%),[3],85%
same,Population Pyknosed Nuclei (%),[3],31%
same,Population Tubulin-Different-Phenotype (%),[3],47%
same,Total Cell Count,[3],105
same,Population Apoptotic (%),[4],33%
same,Population Fragmented Nuclei (%),[4],8%
same,Population Healthy Nuclei (%),[4],79%
same,Population Hoechst High Intensity Objects (%),[4],3%
same,Population Membrane Permeable-Phenotype (%),[4],4%
same,Population Mitochondria Different-Phenotype (%),[4],7%
same,Population Mitotic Cells (%),[4],66%
same,Population Normal (%),[4],96%
same,Population Pyknosed Nuclei (%),[4],11%
same,Population Tubulin-Different-Phenotype (%),[4],4%
same,Population Apoptotic (%),[5],60%
same,Population Fragmented Nuclei (%),[5],19%
same,Population Healthy Nuclei (%),[5],53%
same,Population Hoechst High Intensity Objects (%),[5],12%
same,Population Membrane Permeable-Phenotype (%),[5],26%
same,Population Mitochondria Different-Phenotype (%),[5],0%
same,Population Mitotic Cells (%),[5],39%
same,Population Normal (%),[5],87%
same,Population Pyknosed Nuclei (%),[5],27%
same,Population Tubulin-Different-Phenotype (%),[5],30%
same,Population Apoptotic (%),[6],50%
same,Population Fragmented Nuclei (%),[6],11%
same,Population Healthy Nuclei (%),[6],81%
same,Population Hoechst High Intensity Objects (%),[6],5%
same,Population Membrane Permeable-Phenotype (%),[6],2%
same,Population Mitochondria Different-Phenotype (%),[6],18%
same,Population Mitotic Cells (%),[6],50%
same,Population Normal (%),[6],94%
same,Population Pyknosed Nuclei (%),[6],6%
same,Population Tubulin-Different-Phenotype (%),[6],21%
same,Population Apoptotic (%),[7],65%
same,Population Fragmented Nuclei (%),[7],22%
same,Population Healthy Nuclei (%),[7],49%
same,Population Hoechst High Intensity Objects (%),[7],16%
same,Population Membrane Permeable-Phenotype (%),[7],58%
same,Population Mitochondria Different-Phenotype (%),[7],2%
same,Population Mitotic Cells (%),[7],34%
same,Population Normal (%),[7],83%
same,Population Pyknosed Nuclei (%),[7],27%
same,Population Tubulin-Different-Phenotype (%),[7],58%
same,Total Cell Count,[7],99
same,Population Apoptotic (%),[8],41%
same,Population Fragmented Nuclei (%),[8],7%
same,Population Healthy Nuclei (%),[8],81%
same,Population Hoechst High Intensity Objects (%),[8],2%
same,Population Membrane Permeable-Phenotype (%),[8],3%
same,Population Mitochondria Different-Phenotype (%),[8],5%
same,Population Mitotic Cells (%),[8],58%
same,Population Normal (%),[8],97%
same,Population Pyknosed Nuclei (%),[8],11%
same,Population Tubulin-Different-Phenotype (%),[8],4%
same,Population Apoptotic (%),[9],64%
same,Population Fragmented Nuclei (%),[9],29%
same,Population Healthy Nuclei (%),[9],53%
same,Population Hoechst High Intensity Objects (%),[9],10%
same,Population Membrane Permeable-Phenotype (%),[9],22%
same,Population Mitochondria Different-Phenotype (%),[9],2%
same,Population Mitotic Cells (%),[9],35%
same,Population Normal (%),[9],89%
same,Population Pyknosed Nuclei (%),[9],16%
same,Population Tubulin-Different-Phenotype (%),[9],34%
same,Population Apoptotic (%),[10],33%
same,Population Fragmented Nuclei (%),[10],12%
same,Population Healthy Nuclei (%),[10],84%
same,Population Hoechst High Intensity Objects (%),[10],15%
same,Population Membrane Permeable-Phenotype (%),[10],14%
same,Population Mitochondria Different-Phenotype (%),[10],1%
same,Population Mitotic Cells (%),[10],66%
same,Population Normal (%),[10],84%
same,Population Pyknosed Nuclei (%),[10],3%
same,Population Tubulin-Different-Phenotype (%),[10],23%
same,Total Cell Count,[10],106
same,Population Apoptotic (%),[11],47%
same,Population Fragmented Nuclei (%),[11],34%
same,Population Healthy Nuclei (%),[11],45%
same,Population Hoechst High Intensity Objects (%),[11],16%
same,Population Membrane Permeable-Phenotype (%),[11],51%
same,Population Mitochondria Different-Phenotype (%),[11],0%
same,Population Mitotic Cells (%),[11],52%
same,Population Normal (%),[11],83%
same,Population Pyknosed Nuclei (%),[11],19%
same,Population Tubulin-Different-Phenotype (%),[11],42%
same,Total Cell Count,[11],118
same,Population Apoptotic (%),[12],33%
same,Population Fragmented Nuclei (%),[12],16%
same,Population Healthy Nuclei (%),[12],77%
same,Population Hoechst High Intensity Objects (%),[12],9%
same,Population Membrane Permeable-Phenotype (%),[12],8%
same,Population Mitochondria Different-Phenotype (%),[12],2%
same,Population Mitotic Cells (%),[12],66%
same,Population Normal (%),[12],90%
same,Population Pyknosed Nuclei (%),[12],5%
same,Population Tubulin-Different-Phenotype (%),[12],29%
C#Cc1cccc(Nc2ncnc3cc(OCCOC)c(OCCOC)cc23)c1 [ERLOTINIB],Population Apoptotic (%),[3],59% and 66%
same,Population Fragmented Nuclei (%),[3],22% and 24% and 20%
same,Population Healthy Nuclei (%),[3],35% and 58% and 62%
same,Population Hoechst High Intensity Objects (%),[3],10% and 11% and 15%
same,Population Mitotic Cells (%),[3],40% and 33% and 29%
same,Population Normal (%),[3],89% and 88% and 84%
same,Population Pyknosed Nuclei (%),[3],41% and 16%
same,Total Cell Count,[3],125 and 263 and 267
same,Population Membrane Permeable-Phenotype (%),[4],10% and 9% and 13%
same,Population Normal (%),[4],57% and 66% and 91%
same,Population Apoptotic (%),[7],60% and 66%
same,Population Fragmented Nuclei (%),[7],23% and 27% and 21%
same,Population Healthy Nuclei (%),[7],46% and 52% and 60%
same,Population Hoechst High Intensity Objects (%),[7],22% and 12% and 19%
same,Population Mitotic Cells (%),[7],40% and 39% and 33%
same,Population Normal (%),[7],77% and 87% and 80%
same,Population Pyknosed Nuclei (%),[7],30% and 19% and 18%
same,Total Cell Count,[7],127 and 268 and 287
same,Population Apoptotic (%),[8],100% and 57% and 75%
same,Population Hoechst High Intensity Objects (%),[8],28% and 38%
same,Population Normal (%),[8],71% and 61%
same,Population Pyknosed Nuclei (%),[8],10% and 16%
same,Population Apoptotic (%),[11],87%
same,Population Fragmented Nuclei (%),[11],41%
same,Population Healthy Nuclei (%),[11],41%
same,Population Hoechst High Intensity Objects (%),[11],16%
same,Population Membrane Permeable-Phenotype (%),[11],23%
same,Population Mitochondria Different-Phenotype (%),[11],33%
same,Population Mitotic Cells (%),[11],12%
same,Population Normal (%),[11],83%
same,Population Pyknosed Nuclei (%),[11],17%
same,Population Tubulin-Different-Phenotype (%),[11],89%
same,Total Cell Count,[11],113
same,Population Apoptotic (%),[12],50%
same,Population Fragmented Nuclei (%),[12],28%
same,Population Healthy Nuclei (%),[12],62%
same,Population Hoechst High Intensity Objects (%),[12],23%
same,Population Membrane Permeable-Phenotype (%),[12],19%
same,Population Mitochondria Different-Phenotype (%),[12],19%
same,Population Mitotic Cells (%),[12],50%
same,Population Normal (%),[12],76%
same,Population Pyknosed Nuclei (%),[12],9%
same,Population Tubulin-Different-Phenotype (%),[12],95%
same,Total Cell Count,[12],86

# — ChEMBL document CHEMBL4689842, “EUbOPEN Chemogenomics Library wave 1” (2021)
